Data set [1] can be described thus: Protein binding in plasma (unknown origin). It counts as ADME, cell-free.
The target in data set [2] is T1, Transient receptor potential cation channel subfamily V member 4 (Homo sapiens, UniProt Q9HBA0). Nature of the data set: Agonist activity at recombinant human TRPV4 expressed in […] cells by SOX9 luciferase reporter gene assay. It counts as cell-based. Summed up: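 ATDC5 cells stably carrying a SOX9 reporter gene construct and human TRPV4 (pcDNA3.1) were seeded at 2.0 × 10^4 cells/well and treated with compound. Luciferase luminescence was measured the next day.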
T1 sequence (Q9HBA0 whole entry): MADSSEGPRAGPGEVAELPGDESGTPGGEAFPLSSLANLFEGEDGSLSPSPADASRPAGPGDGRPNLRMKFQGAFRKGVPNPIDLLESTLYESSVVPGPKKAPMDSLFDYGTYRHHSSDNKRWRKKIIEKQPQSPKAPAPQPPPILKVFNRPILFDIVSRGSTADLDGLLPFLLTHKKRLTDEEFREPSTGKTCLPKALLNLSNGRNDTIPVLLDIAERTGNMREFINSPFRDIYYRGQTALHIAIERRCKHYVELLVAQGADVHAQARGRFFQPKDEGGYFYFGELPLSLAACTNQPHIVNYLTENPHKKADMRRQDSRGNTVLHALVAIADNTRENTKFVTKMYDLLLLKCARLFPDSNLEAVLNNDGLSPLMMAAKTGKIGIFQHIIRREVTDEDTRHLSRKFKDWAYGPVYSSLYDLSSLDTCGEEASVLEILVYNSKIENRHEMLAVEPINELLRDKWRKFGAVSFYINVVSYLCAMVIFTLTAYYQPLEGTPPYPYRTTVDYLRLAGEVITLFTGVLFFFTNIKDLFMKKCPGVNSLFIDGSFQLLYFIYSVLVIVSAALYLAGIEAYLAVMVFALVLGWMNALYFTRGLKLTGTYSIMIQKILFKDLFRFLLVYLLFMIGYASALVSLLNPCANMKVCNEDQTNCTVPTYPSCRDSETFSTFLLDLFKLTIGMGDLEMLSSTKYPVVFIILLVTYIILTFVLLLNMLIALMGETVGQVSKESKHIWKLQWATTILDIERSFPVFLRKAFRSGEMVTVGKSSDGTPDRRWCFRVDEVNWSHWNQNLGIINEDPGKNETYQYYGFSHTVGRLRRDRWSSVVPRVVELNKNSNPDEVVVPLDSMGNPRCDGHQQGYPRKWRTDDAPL
On the technique in general: In a reporter assay the amount or activity of a reporter protein is the signal.

Data set [3] is described as follows: Solubility of the compound in saline. In kind it is physicochemical.
The target in data set [4] is T1, Transient receptor potential cation channel subfamily V member 4. Nature of the data set: Agonist activity at recombinant human TRPV4 expressed in HEK293 cells assessed as increase in intracellular calcium level after 30 mins by Fura-2 AM/Pluronic F-127 probe based fluorescence assay. In kind it is cell-based. Put shortly: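 HEK293 cells transiently expressing human TRPV4 were loaded with 5 µM Fura-2 AM plus 0.2% Pluronic F-127 for 30 min at 37 °C in HEPES buffer (pH 7.4, 1.8 mM CaCl2, 0.1% BSA). They were then washed and resuspended. Intracellular Ca2+ was read by Fura-2 ratio imaging (excitation 340/380 nm, emission 510 nm).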
For orientation: Calcium assays in cells follow changes in intracellular calcium, usually with a dye or a luminescent sensor.

Data set [5] has as its target Transient receptor potential cation channel subfamily V member 1 (Homo sapiens) (UniProt Q8NER1). Nature of the data set: Agonist activity at human TRPV1 assessed as increase in intracellular calcium level at 10 uM relative to control. In kind it is cell-based.

≈ marks a conversion by molar mass, not a printed value.

The term fraction unbound denotes the share of the substance not bound to proteins or other matrix. A word on the solubility: it is the dissolved amount per volume that the medium holds. Lower therefore signals a poorly soluble substance. Broadly, the EC50 is the concentration that produces a half-maximal response.

Chain of Transient receptor potential cation channel subfamily V member 1 (Homo sapiens) (Q8NER1 whole entry): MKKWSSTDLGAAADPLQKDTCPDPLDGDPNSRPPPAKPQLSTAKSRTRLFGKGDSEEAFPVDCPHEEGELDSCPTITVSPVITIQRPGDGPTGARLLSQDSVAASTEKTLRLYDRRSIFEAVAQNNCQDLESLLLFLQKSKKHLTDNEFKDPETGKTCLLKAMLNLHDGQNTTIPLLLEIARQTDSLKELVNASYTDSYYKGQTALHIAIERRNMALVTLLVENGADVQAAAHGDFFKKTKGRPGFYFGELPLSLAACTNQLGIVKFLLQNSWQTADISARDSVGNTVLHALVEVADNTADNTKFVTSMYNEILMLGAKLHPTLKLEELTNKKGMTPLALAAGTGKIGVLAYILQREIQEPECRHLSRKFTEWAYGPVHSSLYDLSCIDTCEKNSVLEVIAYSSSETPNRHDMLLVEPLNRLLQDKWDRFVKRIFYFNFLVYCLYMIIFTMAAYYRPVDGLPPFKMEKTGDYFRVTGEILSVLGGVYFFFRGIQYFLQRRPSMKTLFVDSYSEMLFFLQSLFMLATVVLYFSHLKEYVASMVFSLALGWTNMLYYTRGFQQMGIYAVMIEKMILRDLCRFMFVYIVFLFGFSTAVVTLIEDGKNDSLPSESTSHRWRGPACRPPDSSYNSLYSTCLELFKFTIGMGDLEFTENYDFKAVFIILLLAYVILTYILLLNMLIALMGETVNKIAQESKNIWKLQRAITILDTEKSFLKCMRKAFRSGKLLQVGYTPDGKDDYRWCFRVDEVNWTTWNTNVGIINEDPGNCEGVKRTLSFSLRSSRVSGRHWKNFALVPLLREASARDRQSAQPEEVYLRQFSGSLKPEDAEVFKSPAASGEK

Consider `CN1CCN(c2nc3c(F)cccc3c(=O)n2-c2ccc(OC3CCOCC3)cc2)CC1`, for which the unbound share (fraction unbound) in data set [1] was determined as 0.297. Besides, in data set [2], the ECmax amounted to 2500 nM. Besides, the concentration in solution in data set [3] (solubility) came to 1110 µg/mL (≈ 2520 µM). Further, in data set [4], the EC50 was found to be 870 nM. In data set [5], the Activity was 8.7%.
